Data reported in paper PMC8556345 (Cell, 2021).
Where no end group is shown, it is not given here.

Tests used:
[1] = system: motor cortex pyramidal cells; assay: whole-cell current-clamp, membrane potential, motor cortex pyramidal cells; type: cell-based, mouse; settings: GRP; bath with NBQX, CPP, gabazine, CGP and TTX; 10 cells
ACx VIP cells [2] = assay: whole-cell current-clamp, membrane potential, ACx VIP cells; type: cell-based, mouse
GRP receptor (GRPR) [3] = settings: ref Kroog et al., 1995; cited from earlier work
L3/4 ACx VIP cells = assay: spike probability of VIP cells upon optogenetic stimulation of thalamic inputs; type: cell-based, mouse
Summary of the method: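 L3/4 auditory cortex VIP cells, identified by EGFP in Vip-EGFP or Vip-IRES-Cre x H2B-EGFP mice, were recorded whole-cell in current clamp with low-Cl⁻ K⁺-based solution at 30-32°C. Thalamic inputs were stimulated with 1 s bursts of 5 ms light pulses at 20 Hz every 20 s. […] Spontaneous and evoked spikes were counted.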

ACx SST cells [4] = assay: IPSC frequency, ACx SST cells; type: cell-based, mouse; settings: GRP bath, NBQX and CPP, TTX-sensitive; n=10
[5] = system: Vip+ and glutamatergic cells, motor cortex; assay: immediate early gene; type: in vivo, mouse
Summary of the method: (§1)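 Brains were frozen 45 min later for Fos and Npas4 FISH. Expression was the cell area covered by label, in manually drawn ROIs across all layers, 2-3 slices per mouse. Right-hemisphere values were normalized to the left-hemisphere mean per cell type.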

motor cortex SST cells [6] = assay: IPSC frequency, motor cortex SST cells; type: cell-based, mouse; settings: GRP bath, NBQX and CPP
Summary of the method: (§2)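 Whole-cell voltage clamp at −70 mV in acute coronal slices at 30-32°C, with 3-4 MΩ pipettes. The pipette held K⁺-based high-Cl⁻ solution (127.5 mM KCl, pH 7.3), and the bath held NBQX and CPP at 10 μM each.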

ACx SST cells [7] = assay: whole-cell current-clamp, membrane potential, ACx SST cells; type: cell-based, mouse; settings: ACx (and M1), compared to VIP cells
motor cortex SST cells [8] = assay: whole-cell current-clamp, membrane potential, motor cortex SST cells; type: cell-based, mouse; settings: GRP; bath with NBQX, CPP, gabazine, CGP and TTX; 10 cells
[9] = system: auditory cortex VIP cells; assay: GCaMP acute slice Ca2+ imaging, ACx VIP cells; type: cell-based, mouse
M1 PVALB cells = assay: EPSC frequency, M1 PVALB cells; type: cell-based, mouse; settings: GRP bath, gabazine; n = 10
Summary of the method: (§3)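 Acute coronal slices were incubated in oxygenated Ringer's at 32°C for ~15 min, then held at RT. SST and PVALB cells were identified in Sst-EGFP or Pvalb-EGFP mice. Whole-cell recordings were made at 30-32°C, voltage-clamped at −70 mV, with K⁺-gluconate low-Cl⁻ pipette solution and 10 μM gabazine.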

[10] = system: grpLight (GRPR/cpGFP sensor); assay: grpLight GRP sensor characterization; type: cell-based, human
M1 SST cells = assay: EPSC frequency, M1 SST cells; type: cell-based, mouse; settings: GRP bath, gabazine; n = 9
Summary of the method: as §3

SST cells = assay: EPSC frequency, SST cells, ACx and M1 together; type: cell-based, mouse; settings: GRP bath
Summary of the method: as §3

motor cortex PVALB cells [11] = assay: IPSC frequency, motor cortex PVALB cells; type: cell-based, mouse; settings: GRP bath, NBQX and CPP
Summary of the method: as §2

ACx PVALB cells [12] = assay: whole-cell current-clamp, membrane potential, ACx PVALB cells; type: cell-based, mouse
ACx PVALB cells [13] = assay: EPSC frequency, ACx PVALB cells; type: cell-based, mouse; settings: GRP bath, gabazine; n = 10
Summary of the method: as §3

ACx PVALB cells [14] = assay: IPSC frequency, ACx PVALB cells; type: cell-based, mouse; settings: GRP bath, NBQX and CPP, TTX-sensitive; n=10
[15] = system: motor cortex (M1) VIP cells; assay: whole-cell current-clamp, membrane potential, motor cortex VIP cells; type: cell-based, mouse; settings: CPP, gabazine
ACx VIP cells [16] = assay: in vivo fiber photometry of GCaMP in ACx VIP cells, cannula infusion; parameters: species or system mouse; settings: 2 μl, 300 μM GRP and TAMRA-GRP, 100 nl/min into visual cortex; n = 3 (grpLight1.2) and 8 (GCaMP) mice
Summary of the method: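 Decay was corrected by an exponential fit to trace minima (5000-point sliding window). Autofluorescence measured in fluorophore-free implanted mice was subtracted, and GCaMP was normalized to mean mBeRFP fluorescence.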

[17] = system: Sst+ and Pvalb+ cells, motor cortex; assay: immediate early gene; type: in vivo, mouse
Summary of the method: as §1

ACx SST cells [18] = assay: EPSC frequency, ACx SST cells; type: cell-based, mouse; settings: GRP bath, gabazine; n = 11
Summary of the method: as §3

ACx Pyr cells = assay: IPSC frequency, ACx Pyr cells; type: cell-based, mouse; settings: GRP bath, NBQX and CPP
Summary of the method: as §2

motor cortex PVALB cells [19] = assay: whole-cell current-clamp, membrane potential, motor cortex PVALB cells; type: cell-based, mouse; settings: GRP; bath with NBQX, CPP, gabazine, CGP and TTX; 15 cells
[20] = system: ACx pyramidal (Pyr) cells; assay: whole-cell current-clamp, membrane potential, ACx pyramidal cells; type: cell-based, mouse; settings: ACx (and M1), compared to VIP cells
[21] = TAMRA-GRP imaging in acute brain slices, flow-in delay; parameters: species or system mouse; settings: 300 nM, bath
Summary of the method: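 Non-fluorescent acute brain slices were imaged through a 650/100 nm emission filter. […] Arrival in the bath was defined as the first time point at which fluorescence rose 2 SD above baseline.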

grpLight in ACx = assay: in vivo dual-color photometry of grpLight and TAMRA-GRP, diffusion in cortex; parameters: species or system mouse; settings: infusion into distant cortical area
GRP receptor (GRPR) [22] = assay: binding to GRP receptor; settings: statement in method; no data shown
[23] = 1372 responding VIP cells, male auditory cortex, GRP bath
[24] = 300 nM GRP, male mice, NBQX, CGP

With “VSTGAGGGTVLAKMYPRGSHWAVGHLM-NH2 [GRP, gastrin-releasing peptide]” the “depolarization, motor cortex pyramidal” value [1] was 0.56 ± 0.49 mV, the “depolarization in female compared to male mice” value (ACx VIP cells [2]; 300 nM GRP) was “non-significantly larger depolarization compared to male mice” and the “mean depolarization, female mice” value (ACx VIP cells [2]; 300 nM GRP, bath NBQX, CPP, gabazine, CGP and TTX, mean ± SEM, 10 cells (Fig. S3C)) was 8.62 ±1.11 mV. For the same substance, the “duration of burst-like firing activity” value (ACx VIP cells [2]; 300 nM for 2 min, male mice) was greater than 1 min, the “neurons with long-lasting burst-like firing activity” value (ACx VIP cells [2]; 300 nM for 2 min, male mice) was 3 out of 10 and the “VIP cells that depolarize upon GRP bath application” value (ACx VIP cells [2]; 300 nM for 2 min, male mice, acute slices, 30-32°C) was 7 out of 10. For the same substance, the “dependence of depolarization on concentration” value (ACx VIP cells [2]; Fig. 3C, 6-10 cells per group) was “concentration-dependent”, the “binding to GRPR” value (GRP receptor (GRPR) [3]) was “high affinity and selectivity” and the “average spontaneous spike rate prior to stimulation, after GRP” value (L3/4 ACx VIP cells; 0 ± 0 Hz before GRP, n = 5 cells) was 0.09 ± 0.08 Hz. The “average evoked spike probability after GRP” value (L3/4 ACx VIP cells; 300 nM GRP bath for 2 min, 14 ± 9% before GRP, 5 ms pulses at 20 Hz, n = 5 cells) was 52 ± 16%, the “effect on spontaneous spike rate prior to stimulation onset” value (L3/4 ACx VIP cells; GRP bath) was “without increasing spontaneous spike rate” and the “effect on evoked spike probability” value (L3/4 ACx VIP cells; optogenetic stimulation of thalamo-cortical afferents) was “significantly increased the evoked spike probability”. For the same substance, the “SST cells with increased IPSC frequency” value (ACx SST cells [4]) was 60%, the “Npas4 expression in Vip-IRES-Cre;Grpr fl/y mice” value ([5]; 3 μM GRP into M1, vs control mice) was “significantly smaller” and the “Npas4 expression, Vip+ and glutamatergic cells” value ([5]; 3 μM GRP into right M1) was “significantly increased expression”. For the same substance, the “Fos expression ipsilateral to injection, Vip+ and glutamatergic cells” value ([5]; 200 nl of 3 μM GRP into right M1, anaesthetized mice, FISH at 45 min) was “strong increase in Fos”, the “SST cells with increased IPSC frequency, M1” value (motor cortex SST cells [6]) was 4 out of 10 and the “mean increase in IPSC frequency, M1 SST” value (motor cortex SST cells [6]; n = 10) was 13.28 ± 5.97 Hz. For the same substance, the “GRP-evoked depolarization, SST cells” value (ACx SST cells [7]) was “significantly smaller than in VIP cells”, the “depolarization, motor cortex SST” value (motor cortex SST cells [8]) was 1.39 ± 0.74 mV and the GCaMP peak latency [9, 23] was 156.9 ± 1.5 s. The GCaMP response start [9, 23] was 99.4 ± 0.9 s, the “lowest concentration that increased GCaMP fluorescence in most VIP cells” value ([9]; ACx of male and female mice and M1, bath application) was 3 nM and the “cells with Ca2+ oscillations with TTX” value ([9]; GRP, with TTX) was 14%. For the same substance, the “VIP cells with phasic (oscillatory) GCaMP fluctuations” value ([9]; GRP, without TTX, NBQX, CPP, gabazine, CGP) was 26%, the “GCaMP fluorescence change ΔF/FKCl, female” value ([9]; median (IQR), female auditory cortex, 580 cells in 14 slices, 300 nM GRP, 2 min, 32°C) was 11.8 (15.6) % ΔF/FKCl and the “latency of Ca2+ increases after TAMRA-GRP levels increased” value ([9]; start GCaMP vs start TAMRA-GRP) was 12 s. The “mean increase in EPSC frequency, M1 PVALB” value (M1 PVALB cells) was 0.69 ± 0.80 Hz, the “concentrations detectable by grpLight” value [10] was “nanomolar concentrations” and the “mean increase in EPSC frequency, M1 SST” value (M1 SST cells) was 1.61 ± 0.97 Hz. The “effect on EPSC frequency” value (SST cells; SST and PVALB cells) was “hardly affected”, the “SST cells with increased EPSC frequency” value (SST cells; gabazine) was 2 out of 20 and the “PVALB cells with increased IPSC frequency, M1” value (motor cortex PVALB cells [11]) was 3 out of 10. The “mean increase in IPSC frequency, M1 PVALB” value (motor cortex PVALB cells [11]; n = 10) was 4.59 ± 2.00 Hz, the “GRP-evoked depolarization, PVALB cells” value (ACx PVALB cells [12]; ACx (and M1), compared to VIP cells) was “significantly smaller than in VIP cells” and the “PVALB cell depolarization vs control recordings without GRP” value (ACx PVALB cells [12]; Fig. S3D) was “No significant difference”. For the same substance, the “mean increase in EPSC frequency, ACx PVALB” value (ACx PVALB cells [13]) was 1.95 ± 1.43 Hz, the “PVALB cells with increased IPSC frequency” value (ACx PVALB cells [14]) was 40% and the “M1 VIP neurons with burst-like activity” value [15, 24] was 3 out of 10. The “VIP cells in M1 that depolarized” value [15, 24] was 9 out of 10, the “depolarization, motor cortex VIP” value ([15]; GRP, bath with NBQX, CGP and TTX, 6 cells) was 9.38 ± 1.28 mV and the “onset of functional effect on VIP cell Ca2+ vs grpLight detection” value (ACx VIP cells [16]) was “functional effects on these cells in vivo well before photometric detection of changes in grpLight fluorescence”. The “Npas4 expression, Sst+ and Pvalb+ cells” value ([17]; 3 μM GRP into right M1) was “but not Sst^+ and Pvalb^+ cells”, the “Fos expression, Sst+ and Pvalb+ cells” value ([17]; 200 nl of 3 μM GRP into right M1) was “without changes in expression” and the “mean increase in EPSC frequency, ACx SST” value (ACx SST cells [18]) was 1.86 ± 1.15 Hz. For the same substance, the “Pyr cells with increased IPSC frequency” value (ACx Pyr cells) was 1 out of 10, the “depolarization, motor cortex PVALB” value (motor cortex PVALB cells [19]) was 1.78 ± 0.45 mV and the “GRP-evoked depolarization, Pyr cells” value [20] was “significantly smaller than in VIP cells”.
In the case of “VSTGAGGGTVLAKMYPRGSHWAVGHLM-NH2 [TAMRA-GRP]”, the “TAMRA-GRP fluorescence peak latency, range” value ([21]; 3 slices, range) was 156.4 to 162.8 s, the “TAMRA-GRP fluorescence response start, range” value ([21]; 3 slices, range) was 79 to 95 s and the “TAMRA-GRP fluorescence peak latency” value ([21]; mean of 3 slices) was 160.3 s. For the same substance, the “TAMRA-GRP fluorescence response start” value ([21]; mean of 3 slices) was 87.4 s, the “grpLight fluorescence change in ACx following infusion” value (grpLight in ACx) was “long-lasting increases minutes after the start of GRP infusion” and the “efficiency as GRPR ligand” value (GRP receptor (GRPR) [22]) was “very inefficient GRPR ligand”.
